From PubChem BioAssay
Fibroblast inh: blocks proliferation of human lung fibroblasts; LL 47 human lung fibroblast viability, ATP luminescence; hits give low values; viability, % at 10 µM; hit rate 1.1% among 85,000;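 active means viability at or below 50% in the single dose screen; inactive means viability above 50%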;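 further: compound exposure lasted 72 h before the ATP readout; 100% = median luminescence of untreated cell-only wells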
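Test system: LL 47 human lung fibroblasts; Quantity: 1,150 cells/well; Buffer or medium: IMEM plus 15% FBS; Dosing: tenfold compound dosing solution, DMSO at 0.1%; Timing: overnight cell rest, 72 h compound treatment at 37 °C; Detection: ATP-based CellTiter-Glo luminescent readout; Read-out basis: viability percentage against median untreated-cell control; Controls: cell-only wells, no compound.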
H69AR inhibit: blocks growth of human H69AR lung tumor cells. H69AR lung tumor viability, ATP luminescence, 72 h; hits give low values. viability, % at 10 µM. hit rate 6% among 85,000. AID 598;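 active means viability at or below 40%; inactive means viability above 40%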;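 further: multidrug resistant small cell line overexpressing MRP-1 efflux transporter; 100% = mean luminescence of untreated control wells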
HCT116 PTEN-null: PTEN-deleted cell growth suppression; viability, % at 10 µM; HCT116 PTEN-null viability, CellTiter-Glo, 60 h; hits give low values; hit rate 1.2% among 140,000; AID 827;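 active means viability at or below a set limit, 4 SD under the median of all tested compounds, cut at about 3.7% in these data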;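 further: PTEN knockout HCT116 line with beta catenin targeted HCT116 as companion control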
HUVEC inhibit: inhibitors of human endothelial cell proliferation; HUVEC proliferation, CellTiter-Glo luminescence, 72 h; hits give low values; viability, % at 10 µM (by protocol); hit rate 1.1% among 86,000; AID 648;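 active means viability at or below 30%; inactive means viability above 30%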;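 further: 100% = median luminescence of DMSO-only cell control wells on each plate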
bCat KO growth: beta-catenin-lacking colon tumor cell growth suppression; HCT116 beta-catenin knockout viability, CellTiter-Glo, 60 h; hits give low values; viability, % at 10 µM; hit rate 1.5% among 140,000;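 active means viability at or under a set limit, the compound median less 4 SD, cut at about 6% in these data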;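 further: 0% = Hyamine 1622 control at 20 µM and 100% = untreated cell control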
* marks the source's active call; other numbers are inactive results. Only a selection was taken, and hits are over-represented in it overall.

Screening CN1CCN(c2nc(Nc3cccc(C(F)(F)F)c3)nc(N3CCOCC3)n2)CC1 returned H69AR inhibit 53, HCT116 PTEN-null 55, HUVEC inhibit 9.8* and bCat KO growth 50.
Screening CCC(=O)n1nc(-c2ccc(Cl)cc2)nc1NCc1ccccc1 returned Fibroblast inh 52, H69AR inhibit 17*, HCT116 PTEN-null 10, HUVEC inhibit 45 and bCat KO growth 10.
Screening CCOC(=O)C1=NN(C(=O)Nc2cccc(C(F)(F)F)c2)C2C(=O)N(c3cccc(C(F)(F)F)c3)C(=O)C12 (configuration not stated) returned HCT116 PTEN-null 102 and bCat KO growth 103.
For CCc1ccc(C(=O)/C=C/c2ccc([N+](=O)[O-])o2)cc1 the results were Fibroblast inh 15*, H69AR inhibit 2.6*, HCT116 PTEN-null 1.5*, HUVEC inhibit 21* and bCat KO growth 1.9*.
`CCN1CCN(c2ncc(C(=O)Nc3c(F)cc(F)cc3Br)c3ccccc23)CC1` gave Fibroblast inh 83, H69AR inhibit 21*, HCT116 PTEN-null 20, HUVEC inhibit 59 and bCat KO growth 15.
`Cn1c(=O)[nH]c(=O)c2c1nc(N1CCCC1)n2CCSc1nc2ccccc2[nH]1` gave HCT116 PTEN-null 92 and bCat KO growth 90.
O=c1c2ccccc2nc(SCc2nc3ccccc3s2)n1CCCO was read as HCT116 PTEN-null 75 and bCat KO growth 79.
CCN1CCN(c2ncc(C(=O)N3CCN(c4ccccc4OC)CC3)c3ccccc23)CC1 was read as Fibroblast inh 105, H69AR inhibit 89 and HUVEC inhibit 93.
Screening Cc1nn(-c2ccccn2)c2nc(-c3cccs3)cc(C(=O)NCc3ccco3)c12 returned Fibroblast inh 101, H69AR inhibit 16*, HCT116 PTEN-null 66, HUVEC inhibit 71 and bCat KO growth 64.
CN(C)S(=O)(=O)c1ccc(C(=O)OCn2nnc3ccccc3c2=O)cc1 was read as Fibroblast inh 111, H69AR inhibit 97, HCT116 PTEN-null 108, HUVEC inhibit 106 and bCat KO growth 99.
CC1(CCc2ccccc2)NC(=S)N(c2ccccc2)N1 (configuration not stated) was read as HCT116 PTEN-null 100 and bCat KO growth 101.
CCn1ncc(C2=NOC(C(=O)NCC(C)C)C2)c1C (configuration not stated) was read as Fibroblast inh 105, H69AR inhibit 98, HCT116 PTEN-null 86, HUVEC inhibit 95 and bCat KO growth 89.
`CCc1ccc(-c2nc(CN3CCC(C(=O)NCCc4ccc(OC)c(OC)c4)CC3)c(C)o2)cc1` gave Fibroblast inh 90, H69AR inhibit 69, HCT116 PTEN-null 15, HUVEC inhibit 55 and bCat KO growth 2.0*.
`COc1ccc2nc(Sc3c([N+](=O)[O-])nc(C)n3Cc3ccccc3)[nH]c2c1` gave HCT116 PTEN-null 1.7* and bCat KO growth 4.6*.
Screening Cc1ccc2nc(NC3=NCN(Cc4ccco4)CN3)nc(C)c2c1 returned Fibroblast inh 79, H69AR inhibit 59 and HUVEC inhibit 87.
`Cc1ccc(-c2nn3c(-c4cccc(Cl)c4)nnc3s2)cc1` gave Fibroblast inh 98, H69AR inhibit 21* and HUVEC inhibit 72.
Clc1ccc(-c2csc(N3CCc4ccccc4C3)n2)cc1 was read as HCT116 PTEN-null 91 and bCat KO growth 81.
For CCCOC(=O)c1c(NC(=O)CCCn2nc([N+](=O)[O-])cc2C)sc(C(=O)OC)c1C the results were HCT116 PTEN-null 86 and bCat KO growth 93.
`CCc1nnc(NC(=O)[C@@H](NC(=O)c2cccc(S(=O)(=O)N(CC)CC)c2)C(C)C)s1` gave HCT116 PTEN-null 92 and bCat KO growth 96.
O=C(NCc1ccccn1)c1ccc(CNS(=O)(=O)c2cccc(Cl)c2)cc1 was read as HCT116 PTEN-null 108 and bCat KO growth 86.
For COc1ccc(COc2ccccc2C(=O)NCc2ccccc2)cc1F the results were HCT116 PTEN-null 69 and bCat KO growth 67.
For Cc1oc(-c2ccc(Cl)cc2)nc1CN1CCC(C(=O)N2CCc3ccccc3C2)CC1 the results were Fibroblast inh 78, H69AR inhibit 1.3*, HCT116 PTEN-null 15, HUVEC inhibit 34 and bCat KO growth 14.
Cn1c(CN2CCCC2)nc2cc(NC(=O)c3cccs3)ccc21 was read as HCT116 PTEN-null 87 and bCat KO growth 97.
`C(=N\n1cnnc1)/c1cn(Cc2ccccc2)c2ccccc12` gave Fibroblast inh 77, H69AR inhibit 75, HCT116 PTEN-null 80, HUVEC inhibit 48 and bCat KO growth 80.
Screening Cc1onc(-c2ccccc2)c1C(=O)N/N=C/C(Br)=C/c1ccccc1 returned HCT116 PTEN-null 2.9* and bCat KO growth 3.6*.
For COc1ccccc1-n1cnc(N)c1C(=O)c1ccccc1 the results were Fibroblast inh 73, H69AR inhibit 24*, HCT116 PTEN-null 27, HUVEC inhibit 68 and bCat KO growth 32.
CCOC(=O)c1c(C)oc2c1c(C(c1ccncc1)N1CCOCC1)c(O)c1ccccc12 (configuration not stated) was read as Fibroblast inh 53, H69AR inhibit 0.9*, HCT116 PTEN-null 17, HUVEC inhibit 60 and bCat KO growth 9.
Screening O=C(CSc1nc(C2CC2)nc2ccccc12)N1c2ccccc2Sc2ccc(C(F)(F)F)cc21 returned HCT116 PTEN-null 55 and bCat KO growth 55.
Screening O=C(Nc1ccc2oc(-c3ccccc3)nc2c1)c1ccccc1F returned Fibroblast inh 113, H69AR inhibit 87, HCT116 PTEN-null 94, HUVEC inhibit 101 and bCat KO growth 80.
For NS(=O)(=O)c1ccc(NC(=S)Nc2nn(Cc3ccc(Cl)cc3Cl)cc2Cl)cc1 the results were HCT116 PTEN-null 84 and bCat KO growth 81.
`COC(=O)c1cc(NC(=O)c2cccc(C(F)(F)F)c2)c(=O)oc1C/C=N/OCc1cccc(Cl)c1Cl` gave Fibroblast inh 99, H69AR inhibit 13*, HCT116 PTEN-null 90, HUVEC inhibit 79 and bCat KO growth 108.
For CCOc1ccc2nc(NC(=O)CS(=O)(=O)c3ccc(C)cc3)sc2c1 the results were Fibroblast inh 85, H69AR inhibit 2.2*, HCT116 PTEN-null 80, HUVEC inhibit 66 and bCat KO growth 73.
`CCc1ccc(C2CC(c3cccc(Cl)c3)n3nc(N)nc3N2)cc1` (configuration not stated) gave Fibroblast inh 103, H69AR inhibit 38*, HCT116 PTEN-null 63, HUVEC inhibit 97 and bCat KO growth 69.
